fluorescein = fluorescein: fluorescein label on the Lys side chain
Molecular target: T1, EHD1-EH (Homo sapiens, UniProt Q9H4M9)
T1 sequence (Q9H4M9 444-532 limits assumed): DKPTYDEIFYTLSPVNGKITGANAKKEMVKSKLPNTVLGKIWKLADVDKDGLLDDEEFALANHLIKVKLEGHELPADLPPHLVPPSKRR
Test: Fluorescence polarization
Assay type: binding
Outline: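 Fluorescein-labelled peptide probes mixed with the EHD1 EH domain; binding read by fluorescence polarization. Buffer: 25 mM MOPS (pH 6.8), 1 mM CaCl2, 15 mM NaCl, 1.5% DMSO, 0.1% Tween 20.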

Substance | binding to EHD1-EH (up to 67 μM EHD1-EH, 15 mM NaCl) | loss of affinity (FP direct binding, reduced charge analogue relative to cNPF1^Flu)
-YAPAEEGK(Flu)- (cyclo(YAPAEEGK(fluorescein))) [cAPA^Flu] | No binding was observed | –
-YNPFEAGK(Flu)- (cyclo(YNPFEAGK(fluorescein))) [cNPF5^Flu] | – | 3 fold

Source: publication PMC4116148 (Biochemistry, 2014)
